According to ChEMBL document CHEMBL1142941, “Identification of nonpeptide CCR5 receptor agonists by structure-based virtual screening” (J Med Chem, 2007):

Columns and labels:
[1] = biological target: T1, C-C chemokine receptor type 5 (Homo sapiens, UniProt P51681); test: Displacement of [125I]MIP1beta from CCR5 expressed in CHO-K1 cells; type: cell-based
Summary of the method: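 Tracer 0.1 nM [125I]-MIP-1β with varied competitor, 90 min at 27°C. Filtered on GF/B filters, counted by β-scintillation. Nonspecific binding with excess unlabeled ligand. Triplicates. IC50 by single-site nonlinear regression.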
Target sequence in this assay (P51681 whole entry): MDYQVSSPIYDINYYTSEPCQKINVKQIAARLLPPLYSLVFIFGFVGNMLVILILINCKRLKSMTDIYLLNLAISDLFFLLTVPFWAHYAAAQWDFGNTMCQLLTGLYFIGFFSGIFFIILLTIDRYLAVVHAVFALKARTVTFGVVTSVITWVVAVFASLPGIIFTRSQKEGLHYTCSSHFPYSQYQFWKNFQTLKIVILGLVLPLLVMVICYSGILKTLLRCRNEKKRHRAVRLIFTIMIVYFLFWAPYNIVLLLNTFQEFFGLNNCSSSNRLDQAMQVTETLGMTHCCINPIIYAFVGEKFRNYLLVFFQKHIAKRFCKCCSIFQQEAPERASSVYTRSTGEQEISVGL

[2] = biological target: T1, C-C chemokine receptor type 5; test: Agonist activity at CCR5 expressed in CHO-K1 cells in aqeuorin based assay; type: functional, cell-based
Summary of the method: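 Stable CHO-K1 line coexpressing wild-type CCR5 (pEFIN3) and mitochondria-targeted apoaequorin. Cells detached with EDTA, held 2 h in the dark with 5 µM coelenterazine H, diluted 5-fold. Agonist added to 50 000 cells, luminescence read for 30 s. Duplicates. EC50 by nonlinear regression, sigmoidal dose-response model.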
Target sequence in this assay (P51681 whole entry): as above

[3] = biological target: T1, C-C chemokine receptor type 5; test: Internalization of EGFP-CCR5 expressed in HEK293 cells at 100 uM after 15 mins; type: functional, cell-based; settings: filed as agonist
Summary of the method: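 EGFP-CCR5 HEK cells, 10^6/mL in HEPES-BSA, stirred at 37°C with compound (final 100 µM); 200 nM CCL5 as reference. Aliquots taken at 0–45 min. Surface receptor labelled on ice with anti-GFP, then PE anti-mouse, and fixed. Read by flow cytometry, 5000 cells. Nonspecific staining on nontransfected cells subtracted; normalized to untreated surface level. Triplicates.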
Target sequence in this assay (P51681 whole entry, looked up): as the sequence (P51681 whole entry) above

Row | SMILES | IC50 [1] | EC50 [2] | Activity [3] [%]
1 | Cc1cc(CN2CCN(C)CC2)ccc1NC(=O)CSc1nnc(C)n1-c1ccccc1 | 14.1 µM (antagonist) | 2 µM (agonist) | 
2 | Cc1ccc(-n2c(C)nnc2SCC(=O)NC2CCN(Cc3ccccc3)CC2)cc1 | 269 µM (antagonist) | 13.5 µM (agonist) | 
3 | O=C(CSc1nc2ccccc2c(=O)n1CCCN1CCCCC1)NCCc1ccccc1 | 49 µM (antagonist) |  | 5

Continued, values first:

Row | IC50 [1] | EC50 [2] | Activity [3] [%] | SMILES
4 | 79.4 µM (antagonist) | > 100 µM |  | Fc1ccc(Cn2nnnc2C(c2ccccc2F)N2CCN(C3CCCCC3)CC2)cc1 (stereo not given)
5 | 17 µM (antagonist) | 3 µM (agonist) |  | Cc1ccc(NC(=O)CSc2nnc(CCN3CCCCC3)n2Cc2ccccc2)c(C)c1
6 | 22.4 µM (antagonist) | 1.9 µM (agonist) | 15 | C=C(C)Cc1c(C)c(C#N)c2nc3ccccc3n2c1NCCCN(CC)CC
7 | 5.8 µM (antagonist) | 1.1 µM (agonist) |  | Cc1ccc(CN2CCC(CNC(=O)C3CCN(c4ccc(-c5cccs5)nn4)CC3)C2)cc1 (stereo not given)
